Measured values: ChEMBL document CHEMBL4513216, “Probing the Open Global Health Chemical Diversity Library for Multistage-Active Starting Points for Next-Generation Antimalarials” (ACS Infect Dis, 2020)

Assay: Toxicity liver stage against HepG2, at 10uM
Format: cell-based
Parameters: test concentration 10 uM, cell line HepG2-A16-CD81EGFP
Details: human, HepG2-A16-CD81EGFP cells; read-out: INHIBITION
Outline: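 Uninfected HepG2-A16-CD81EGFP cells, 3 × 10^3 per well, 1536-well, plated on prespotted compound at 10 μM final, parasite-free screening media added to match infected plates; puromycin 10 μM positive, DMSO 0.5% negative; run in parallel with 48 h PbLuc assay at 37 °C, 5% CO2; viability by CellTiter-Glo luminescence, normalized to controls.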

Molecule `c1ccc2oc(C3CCN(Cc4ncon4)CC3)nc2c1` has a cytotoxicity at 10 µM of 2.56%.
Work on `COCCN1C[C@H]2CN(C(=O)C3CC3)CCN2C1=O` yielded a cytotoxicity at 10 µM of 7.37%.
Work on `O=C(c1cccs1)N1CCN(Cc2cc(=O)c3ccccc3[nH]2)CC1` yielded a cytotoxicity at 10 µM of -2.93%.
Molecule `Cc1nn(-c2ccccc2Cl)c(C)c1CCC(=O)O` has a cytotoxicity at 10 µM of 4.68%.
Work on `O=C(NCCn1cccc1)C(c1ccccc1)N1CCCC1` (stereo not given) yielded a cytotoxicity at 10 µM of -0.288%.
For `CC(C)(C)C(=O)CN1CCc2ccccc2NCCC1=O`, the cytotoxicity at 10 µM was -104%.
With `CC1=Nc2c(c(=O)[nH]n2C2CCCC2)C(c2ccc(O)cc2)S1` (stereo not given) the cytotoxicity at 10 µM was -3.39%.
`CCc1cnc2c(c1Nc1ccccc1OC)c(=O)n(C)c(=O)n2C` gave a cytotoxicity at 10 µM of 6.87%.
With `O=C(Cn1c(=O)oc2ccccc21)N1Cc2cncnc2C1` the cytotoxicity at 10 µM was -0.0603%.
`CN1CCN(C(=O)c2ncn3c2CNS(=O)(=O)c2ccccc2-3)CC1` gave a cytotoxicity at 10 µM of 4.5%.
`O=C(N1CCCC1)N1CCC2(CC(=O)N(c3ccc4c(c3)OCO4)C2)C1` (stereo not given) gave a cytotoxicity at 10 µM of 9.79%.
Molecule `O=C([C@H]1CCCO1)N1CCN(Cc2cccnc2)c2ncccc2C1` has a cytotoxicity at 10 µM of 13.2%.
Work on `Cc1ccc(N2CCCc3sc(C(=O)NCC4CCCO4)nc32)nn1` (stereo not given) yielded a cytotoxicity at 10 µM of -1.19%.
Molecule `CN(C)C(=O)[C@@H]1CCO[C@@H]2CCN(c3ncccn3)C[C@H]21` has a cytotoxicity at 10 µM of 6.65%.
For `NC(=O)N1CC[C@@H]2O[C@@H](COCC(=O)N3CCCC3)CC[C@@H]21`, the cytotoxicity at 10 µM was -0.356%.
Molecule `Cc1ccc(CS(=O)(=O)N2CC[C@H]3[C@H]2CC(=O)N3C)cc1` has a cytotoxicity at 10 µM of -7.33%.
For `Cc1csc(CN2CC[C@H]3C[C@H](C)O[C@@H]3C2)n1`, the cytotoxicity at 10 µM was 2.58%.
`Cc1nc(CN2C(=O)CC[C@@H]3[C@H]2CCN3C(=O)C2CCCO2)cs1` (stereo not given in full) showed a cytotoxicity at 10 µM of -9.33%.
Work on `Cc1ccsc1C(=O)N1CCn2cnc(COCC3CC3)c2C1` yielded a cytotoxicity at 10 µM of 6.93%.
`NC(=O)Cn1nc(-c2ccccc2F)ccc1=O` showed a cytotoxicity at 10 µM of -7.69%.
With `CCn1nc(C)c2nc(C(C)C)nc(N3CCCC3)c21` the cytotoxicity at 10 µM was -1.61%.
For `Cc1ccccc1C(=O)N1CC[C@H](O)[C@@H](N2CCOCC2)CC1`, the cytotoxicity at 10 µM was 5.32%.
In the case of `Cc1nc(Nc2ncccn2)cc(C2CCCN2C2CCOCC2)n1` (stereo not given), the cytotoxicity at 10 µM is reported as -4.45%.
Work on `O=C(CCS(=O)(=O)C1CCCC1)N1CCCC(n2ccnc2)C1` (stereo not given) yielded a cytotoxicity at 10 µM of -0.968%.
`CCOC(C)c1nccn1CC(=O)Nc1cc(C)on1` (stereo not given) showed a cytotoxicity at 10 µM of -5.58%.
Molecule `CS(=O)(=O)NCC1Cc2ccccc2O1` (stereo not given) has a cytotoxicity at 10 µM of 2.01%.
`Cn1cc(C(=O)NCCc2ccc(OC3CCCC3)cc2)ccc1=O` showed a cytotoxicity at 10 µM of -2.51%.
In the case of `COC(CNC(=O)c1ccc[nH]1)c1cccc(Cl)c1` (stereo not given), the cytotoxicity at 10 µM is reported as -0.23%.
For `Clc1ccc(C2(NCc3noc(C4CC4)n3)CCOCC2)cc1`, the cytotoxicity at 10 µM was -3.1%.
In the case of `O=C(c1cc(Cl)c2c(c1)OCO2)N1CCN(c2ncccn2)CC1`, the cytotoxicity at 10 µM is reported as -0.769%.
`Cc1cc(C)n(CC2CCCN2C(=O)c2ccc3[nH]cnc3c2)n1` (stereo not given) showed a cytotoxicity at 10 µM of 3.18%.
For `O=C(C[S+]([O-])Cc1cccc(Cl)c1)NC1CCCC1` (stereo not given), the cytotoxicity at 10 µM was 0.808%.
For `CC1(C)CN(CC(F)(F)F)CCN1CC(N)=O`, the cytotoxicity at 10 µM was 9.92%.
For `CN(C(=O)c1ccc[nH]1)C1CC(=O)N(Cc2ccccc2)C1=O` (stereo not given), the cytotoxicity at 10 µM was 8.02%.
`Cc1nn(C)c(Cl)c1C1CCCN1c1ncnc2[nH]ccc12` (stereo not given) showed a cytotoxicity at 10 µM of 10.9%.
Work on `COCC(O)CN(C)C(=O)c1cccc(-c2csc(C)n2)c1` (stereo not given) yielded a cytotoxicity at 10 µM of -3.04%.
In the case of `c1nc(N2CCN(Cc3nnnn3C3CC3)CC2)c2sccc2n1`, the cytotoxicity at 10 µM is reported as 24.5%.
Molecule `O=C(NCCNS(=O)(=O)C1CCCCC1)c1ccccc1` has a cytotoxicity at 10 µM of -3.82%.
Molecule `CC(C)c1nccc([C@H]2C[C@@H]3CCN(Cc4ccco4)C[C@H]3O2)n1` has a cytotoxicity at 10 µM of -5.25%.
For `CC1(c2ccccc2)CCC(=O)N(CCN2CCOCC2)C1` (stereo not given), the cytotoxicity at 10 µM was -8.65%.
In the case of `CCNC(=O)[C@@H]1C[C@@H](N)CN1C(=O)CCc1ccc(C)c(C)c1`, the cytotoxicity at 10 µM is reported as 2.72%.
In the case of `Cc1nn(CC(=O)N2CCC3(CN(C)C(=O)O3)C2)c(=O)c2ccccc12` (stereo not given), the cytotoxicity at 10 µM is reported as 9.74%.
`Cc1cc(C(F)(F)F)nc(CCNc2nc(C)nc3c2cnn3C)n1` showed a cytotoxicity at 10 µM of 4.79%.
Molecule `CCn1nc(CC(C)C)cc1C(=O)NCC(F)(F)F` has a cytotoxicity at 10 µM of 21.3%.
With `Cc1cc(-c2cncnc2)ccc1OCC(N)=O` the cytotoxicity at 10 µM was 8.07%.
`CCn1cc(CN2CCCN(C(=O)CCc3cnn(C)c3)CC2)cn1` showed a cytotoxicity at 10 µM of 0.153%.
`Cc1nc2cc(O)nn2c(C)c1CCC(=O)NCCCC(C)C` gave a cytotoxicity at 10 µM of -1.52%.
`CC(C)c1nccn1C1CCCN(C(=O)CCCc2ccccn2)C1` (stereo not given) showed a cytotoxicity at 10 µM of -9.02%.
Molecule `CCOc1ccnc(N2CCN(C(=O)c3cccnc3)CC2)n1` has a cytotoxicity at 10 µM of -5.19%.
For `CC(C)c1noc(C(C)N2CCN(Cc3cccs3)CC2)n1` (stereo not given), the cytotoxicity at 10 µM was -6.18%.
Molecule `CNC(=O)c1ccc(C(=O)N2CCCC(n3ccnc3C)C2)cn1` (stereo not given) has a cytotoxicity at 10 µM of -0.248%.
For `CSc1nccn1-c1cccc(C(=O)NCCC(=O)NC(C)C)c1`, the cytotoxicity at 10 µM was 0.153%.
For `CCOc1cc(C)nc(N2CCN(C(=O)c3cscn3)CC2)n1`, the cytotoxicity at 10 µM was -7.54%.
Work on `CC(C)Cc1nc(CN2CCOC(Cn3cncn3)C2)no1` (stereo not given) yielded a cytotoxicity at 10 µM of 2.07%.
`Cc1nc(CN(C)CC(c2cccs2)N2CCOCC2)no1` (stereo not given) showed a cytotoxicity at 10 µM of -2.15%.
In the case of `CC(C)c1nc(C2CCCN(C(=O)CCn3ccccc3=O)C2)no1` (stereo not given), the cytotoxicity at 10 µM is reported as -18.4%.
`CN(C)CC1CN(Cc2ccc(-n3cccn3)cc2)CCO1` (stereo not given) gave a cytotoxicity at 10 µM of 4.09%.
Molecule `CNC(=O)CCS(=O)(=O)Cc1cc(Cl)c2c(c1)OCCO2` has a cytotoxicity at 10 µM of -4.89%.
Molecule `CCCNC(=O)C1CCN(Cc2csc(CC)n2)CC1` has a cytotoxicity at 10 µM of -10.4%.
In the case of `Cc1csc(N2CCCN(C(=O)c3ccoc3C)CC2)n1`, the cytotoxicity at 10 µM is reported as -8.45%.
Work on `Cc1ccc(OCCN2CCCC(c3cc(C(N)=O)[nH]n3)C2)cc1` (stereo not given) yielded a cytotoxicity at 10 µM of -9.14%.
In the case of `Cc1cnn(CC2CN(CC(=O)Nc3ccnn3C(C)C)CCO2)c1` (stereo not given), the cytotoxicity at 10 µM is reported as -8.06%.
Work on `Cc1cnn(CC2CCCN2CC(=O)NC2CCOCC2)c1` (stereo not given) yielded a cytotoxicity at 10 µM of -16%.
In the case of `COCCOc1ncccc1C(=O)N1CCCC1Cn1cc(C)cn1` (stereo not given), the cytotoxicity at 10 µM is reported as -2.95%.
`Cc1cnn(CC2CCCCN2C(=O)c2cccnc2N(C)C)c1` (stereo not given) showed a cytotoxicity at 10 µM of -7.37%.
For `CC(=O)N1CCN(Cn2nc(-c3ccc(F)cc3)oc2=O)CC1`, the cytotoxicity at 10 µM was -3.89%.
Molecule `Cc1cc2n(n1)CC(CNCc1cnn(-c3ccccc3)c1)CN2` (stereo not given) has a cytotoxicity at 10 µM of -9.01%.
In the case of `CCN(C(=O)CS(=O)(=O)Cc1cc(Cl)c2c(c1)OCCCO2)C1CC1`, the cytotoxicity at 10 µM is reported as 0.787%.
Work on `CC(=O)N1CCCN(C(=O)c2ccn(-c3cccc(Cl)c3)n2)CC1` yielded a cytotoxicity at 10 µM of -1.37%.
With `Cc1ccc(CN(CCCN(C)C)Cc2cnc(N(C)C)nc2)o1` the cytotoxicity at 10 µM was 2.26%.
In the case of `COCC1CN(Cc2cc(C)on2)Cc2cn(CC3CCCC3)nc21` (stereo not given), the cytotoxicity at 10 µM is reported as 6.4%.
`O=C(c1ccncc1)N1CCN2C[C@H](Oc3cccc(F)c3)C[C@H]2C1` showed a cytotoxicity at 10 µM of 8.28%.
Work on `O=C(Cc1ccccn1)N1CCC2(CC1)CN(CC1CC1)C(=O)CO2` yielded a cytotoxicity at 10 µM of 7.43%.
Molecule `O=C(NCCCO)c1cc(-c2cc[nH]n2)n2ccccc12` has a cytotoxicity at 10 µM of 14.3%.
`O=C([C@@H]1C[C@@H]2CCN(Cc3ccccn3)C[C@H]2O1)N1CCCO1` gave a cytotoxicity at 10 µM of 2.29%.
`Cc1nc(CN2CCc3ncnc(-c4ccc(F)cc4)c3CC2)cs1` showed a cytotoxicity at 10 µM of 4.89%.
`CC(C)N1CCC2(CCN(C(=O)c3cccnc3)CC2)C1` showed a cytotoxicity at 10 µM of 5.27%.
`O=C(c1ccccc1F)N1C[C@H]2CCC[C@@]2(COCc2ccncc2)C1` showed a cytotoxicity at 10 µM of 7.4%.
For `Cc1cnc(N2CCc3ncnc(N4CCN(C)CC4)c3CC2)nc1`, the cytotoxicity at 10 µM was -1.73%.
In the case of `O=C(NCc1ccccc1)N1C[C@@H]2C[C@H](C(=O)N3CCCC3)[C@H](C1)O2`, the cytotoxicity at 10 µM is reported as 8.46%.
